Assay results: ChEMBL document CHEMBL1140881, “Discovery of 13-oxa prostaglandin analogs as antiglaucoma agents: synthesis and biological activity” (Bioorg Med Chem, 2009)
Each block holds one compound with its values, some of them ahead of it. The source made the active and inactive calls. The rule behind the calls is not given here.

Experiments:
[1] = molecular target: Prostaglandin F2-alpha receptor (Bos taurus, UniProt P37289); test: Displacement of [3H]PGF2 alpha from FP receptor in bovine corpus luteum membrane; assay type: cell membranes
In short: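 Nonspecific binding was set with 10 µM unlabeled PGF2α or cloprostenol. Bound and free ligand were separated by vacuum filtration on PEI-soaked GF/B filters and counted. Ki came from nonlinear fitting across several experiments.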

[2] = molecular target: Prostaglandin F2-alpha receptor (Mus musculus, UniProt P43117); test: Agonist activity at FP receptor in Swiss mouse 3T3 cells assessed as [3H]-IP accumulation by scintillation counting; assay type: functional, cell-based
In short: (§1)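 Swiss 3T3 mouse fibroblasts carry an endogenous FP receptor. They were rinsed in DMEM/F-12 with 10 mM LiCl, then exposed to agonist or vehicle in that medium for 60 min at 37 °C. The reaction was stopped with ice-cold 0.1 M formic acid. Total [3H]-IPs were eluted with ammonium formate in formic acid and counted by scintillation. EC50 and Emax came from nonlinear fits of concentration-response curves pooled from several experiments.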

[3] = molecular target: Prostaglandin F2-alpha receptor (Mus musculus) (UniProt P43117); test: Agonist activity at FP receptor in Swiss mouse 3T3 cells assessed as [3H]-IP accumulation by scintillation counting relative to control; assay type: functional, cell-based; in short: as §1
Oryctolagus cuniculus [4] = species: Oryctolagus cuniculus; test: Effect on ocular irritation in New Zealand albino rabbit assessed as incidence of conjunctival hyperemia at 1 ug after 1 to 5 hrs; assay type: functional, Conjunctiva
In short: (§2)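 Topical single 30 µL drop into both eyes of each of five rabbits, doses 0.03–100 µg. Vehicle was trimethamine/boric acid buffer with 4.6% mannitol, HCO-40, 0.01% EDTA and 0.01% benzalkonium chloride, pH 7.4. Eyes were scored at 1, 2, 3 and 5 h. The percent of eyes scoring +2 or greater, pooled across all time points, is reported as study % incidence. Qualitative, with no statistics.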

Oryctolagus cuniculus [5] = species: Oryctolagus cuniculus; test: Effect on ocular irritation in New Zealand albino rabbit assessed as incidence of conjunctival swelling at 1 ug after 1 to 5 hrs; assay type: functional, Conjunctiva; in short: as §2
Oryctolagus cuniculus [6] = species: Oryctolagus cuniculus; test: Effect on ocular irritation in New Zealand albino rabbit assessed as incidence of conjunctival hyperemia at 1.8 ug after 1 to 5 hrs; assay type: functional, Conjunctiva; in short: as §2
Oryctolagus cuniculus [7] = species: Oryctolagus cuniculus; test: Effect on ocular irritation in New Zealand albino rabbit assessed as incidence of conjunctival swelling 1.8 ug after 1 to 5 hrs; assay type: functional, Conjunctiva; in short: as §2
Oryctolagus cuniculus [8] = species: Oryctolagus cuniculus; test: Effect on ocular irritation in New Zealand albino rabbit assessed as incidence of ocular discharge 1.8 ug after 1 to 5 hrs; assay type: functional, Eye; in short: as §2
Oryctolagus cuniculus [9] = species: Oryctolagus cuniculus; test: Effect on ocular irritation in New Zealand albino rabbit assessed as incidence of ocular discharge at 0.03 ug after 1 to 5 hrs; assay type: functional, Eye; in short: as §2
Oryctolagus cuniculus [10] = species: Oryctolagus cuniculus; test: Effect on ocular irritation in New Zealand albino rabbit assessed as incidence of conjunctival hyperemia at 0.1 ug after 1 to 5 hrs; assay type: functional, Conjunctiva; in short: as §2
Oryctolagus cuniculus [11] = species: Oryctolagus cuniculus; test: Effect on ocular irritation in New Zealand albino rabbit assessed as incidence of conjunctival swelling at 0.1 ug after 1 to 5 hrs; assay type: functional, Conjunctiva; in short: as §2
Oryctolagus cuniculus [12] = species: Oryctolagus cuniculus; test: Effect on ocular irritation in New Zealand albino rabbit assessed as incidence of ocular discharge at 0.1 ug after 1 to 5 hrs; assay type: functional, Eye; in short: as §2
Oryctolagus cuniculus [13] = species: Oryctolagus cuniculus; test: Effect on ocular irritation in New Zealand albino rabbit assessed as incidence of conjunctival hyperemia at 0.3 ug after 1 to 5 hrs; assay type: functional, Conjunctiva; in short: as §2
Oryctolagus cuniculus [14] = species: Oryctolagus cuniculus; test: Effect on ocular irritation in New Zealand albino rabbit assessed as incidence of conjunctival swelling at 0.3 ug after 1 to 5 hrs; assay type: functional, Conjunctiva; in short: as §2
Oryctolagus cuniculus [15] = species: Oryctolagus cuniculus; test: Effect on ocular irritation in New Zealand albino rabbit assessed as incidence of ocular discharge at 0.3 ug after 1 to 5 hrs; assay type: functional, Eye; in short: as §2
Oryctolagus cuniculus [16] = species: Oryctolagus cuniculus; test: Effect on ocular irritation in New Zealand albino rabbit assessed as incidence of ocular discharge at 1 ug after 1 to 5 hrs; assay type: functional, organism-based, Eye; in short: as §2
Oryctolagus cuniculus [17] = species: Oryctolagus cuniculus; test: Effect on ocular irritation in New Zealand albino rabbit assessed as incidence of conjunctival hyperemia at 3 ug after 1 to 5 hrs; assay type: functional, Conjunctiva; in short: as §2
Oryctolagus cuniculus [18] = species: Oryctolagus cuniculus; test: Effect on ocular irritation in New Zealand albino rabbit assessed as incidence of conjunctival swelling at 3 ug after 1 to 5 hrs; assay type: functional, Conjunctiva; in short: as §2
Oryctolagus cuniculus [19] = species: Oryctolagus cuniculus; test: Effect on ocular irritation in New Zealand albino rabbit assessed as incidence of ocular discharge at 3 ug after 1 to 5 hrs; assay type: functional, Eye; in short: as §2
Oryctolagus cuniculus [20] = species: Oryctolagus cuniculus; test: Effect on ocular irritation in New Zealand albino rabbit assessed as incidence of conjunctival hyperemia at 10 ug after 1 to 5 hrs; assay type: functional, Conjunctiva; in short: as §2
Oryctolagus cuniculus [21] = species: Oryctolagus cuniculus; test: Effect on ocular irritation in New Zealand albino rabbit assessed as incidence of conjunctival swelling at 10 ug after 1 to 5 hrs; assay type: functional, Conjunctiva; in short: as §2
Oryctolagus cuniculus [22] = species: Oryctolagus cuniculus; test: Effect on ocular irritation in New Zealand albino rabbit assessed as incidence of ocular discharge at 10 ug after 1 to 5 hrs; assay type: functional, Eye; in short: as §2
Oryctolagus cuniculus [23] = species: Oryctolagus cuniculus; test: Effect on ocular irritation in New Zealand albino rabbit assessed as incidence of conjunctival hyperemia at 30 ug after 1 to 5 hrs; assay type: functional, Conjunctiva; in short: as §2
Oryctolagus cuniculus [24] = species: Oryctolagus cuniculus; test: Effect on ocular irritation in New Zealand albino rabbit assessed as incidence of conjunctival swelling at 30 ug after 1 to 5 hrs; assay type: functional, Conjunctiva; in short: as §2
Oryctolagus cuniculus [25] = species: Oryctolagus cuniculus; test: Effect on ocular irritation in New Zealand albino rabbit assessed as incidence of ocular discharge at 30 ug after 1 to 5 hrs; assay type: functional, Eye; in short: as §2
Felis catus [26] = species: Felis catus; test: Acute […] response in normotensive cat assessed as AUC (1 to 5 hrs) at 0.1 ug; assay type: functional
In short: (§3)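 Conscious cats held in cat bags under uniform room lighting. Horizontal pupil diameter read with a hand-held micrometer, then again at 0.5, 1, 1.5, 2, 2.5, 3, 4 and 5 h after topical dosing. The AUC of pupil diameter change versus time over 1–5 h was computed from group averages. Ranking is qualitative, with no statistics.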

Felis catus [27] = species: Felis catus; test: Acute […] response in normotensive cat assessed as AUC (1 to 5 hrs) at 0.3 ug; assay type: functional; in short: as §3
Felis catus [28] = species: Felis catus; test: Acute […] response in normotensive cat assessed as AUC (1 to 5 hrs) at 1 ug; assay type: functional; in short: as §3
Felis catus [29] = species: Felis catus; test: Toxicity in normotensive cat assessed as ocular irritation; assay type: organism-based, Eye; conditions: in vivo
Felis catus [30] = species: Felis catus; test: Toxicity in normotensive cat assessed as discomfort; assay type: organism-based; conditions: in vivo
Oryctolagus cuniculus [31] = species: Oryctolagus cuniculus; test: Effect on ocular irritation in New Zealand albino rabbit assessed as incidence of conjunctival swelling at 0.03 ug after 1 to 5 hrs; assay type: functional, Conjunctiva; in short: as §2
Oryctolagus cuniculus [32] = species: Oryctolagus cuniculus; test: Effect on ocular irritation in New Zealand albino rabbit assessed as incidence of conjunctival hyperemia at 0.03 ug after 1 to 5 hrs; assay type: functional, Conjunctiva; in short: as §2
Macaca fascicularis [33] = species: Macaca fascicularis; test: Induction of miosis in monkey; conditions: cynomolgus monkey, in vivo
Macaca fascicularis [34] = species: Macaca fascicularis; test: Toxicity in monkey assessed as drug tolerance; conditions: cynomolgus monkey, in vivo
Macaca fascicularis [35] = species: Macaca fascicularis; test: Inhibition of intraocular pressure in hypertensive monkey at 1 ug, bid; conditions: Eye
Macaca fascicularis [36] = species: Macaca fascicularis; test: Inhibition of intraocular pressure in hypertensive monkey at 3 ug, bid after 5th dose; set-up: scale not given: the % may be the effect or the level left
Macaca fascicularis [37] = species: Macaca fascicularis; test: Inhibition of intraocular pressure in hypertensive monkey at 3 ug after first instillation; set-up: scale not given: the % may be the effect or the level left
Macaca fascicularis [38] = species: Macaca fascicularis; test: Inhibition of intraocular pressure in hypertensive monkey at 3 ug, bid after 4th dose measured after 16 hrs; set-up: scale not given: the % may be the effect or the level left

Sequence of Prostaglandin F2-alpha receptor (Mus musculus) (P43117 whole entry): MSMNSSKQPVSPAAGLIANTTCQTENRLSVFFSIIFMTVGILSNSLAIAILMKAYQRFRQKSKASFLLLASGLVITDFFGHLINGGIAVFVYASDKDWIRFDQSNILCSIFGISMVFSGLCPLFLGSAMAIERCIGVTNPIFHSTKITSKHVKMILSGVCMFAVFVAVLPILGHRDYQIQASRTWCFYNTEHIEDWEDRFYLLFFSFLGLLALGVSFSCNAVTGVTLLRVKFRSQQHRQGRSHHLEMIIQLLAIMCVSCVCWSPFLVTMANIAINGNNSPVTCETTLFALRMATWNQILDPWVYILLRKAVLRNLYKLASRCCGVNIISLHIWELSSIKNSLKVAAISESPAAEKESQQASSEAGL
Sequence of Prostaglandin F2-alpha receptor (Mus musculus, UniProt P43117) (P43117 whole entry): as above
Sequence of Prostaglandin F2-alpha receptor (Bos taurus, UniProt P37289) (P37289 whole entry): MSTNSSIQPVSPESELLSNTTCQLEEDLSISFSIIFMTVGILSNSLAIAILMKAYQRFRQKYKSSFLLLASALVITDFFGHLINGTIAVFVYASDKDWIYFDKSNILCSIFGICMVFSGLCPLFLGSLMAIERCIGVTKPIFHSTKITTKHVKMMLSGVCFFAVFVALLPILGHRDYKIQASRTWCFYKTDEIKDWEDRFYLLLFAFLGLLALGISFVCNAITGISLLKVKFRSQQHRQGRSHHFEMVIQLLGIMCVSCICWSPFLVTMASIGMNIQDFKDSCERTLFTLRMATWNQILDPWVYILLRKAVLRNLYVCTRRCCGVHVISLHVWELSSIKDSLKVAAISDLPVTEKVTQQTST

- Ki [1]: 140 nM
- EC50 [2]: 62.2 nM
- Activity [3]: 86%
Structure (SMILES): O=C(O)CCC/C=C\C[C@@H]1[C@@H](OC[C@H](O)COc2cccc(Cl)c2)[C@H](O)C[C@@H]1O

Structure (SMILES): CCCCC[C@H](O)/C=C/[C@@H]1[C@@H](C/C=C\CCCC(=O)O)[C@@H](O)C[C@H]1O [DINOPROST]
- Activity (Oryctolagus cuniculus [4]): 100%
- Activity (Oryctolagus cuniculus [5]): 40%

- Ki [1]: 680 nM
- EC50 [2]: 52.4 nM
- Activity [3]: 62%
Structure (SMILES): O=C(O)CCC/C=C\C[C@@H]1[C@@H](OC[C@@H](O)COc2cccc(Cl)c2)[C@H](O)C[C@@H]1O

- Ki [1]: 130 nM
- EC50 [2]: 5.7 nM
- Activity [3]: 82%
Structure (SMILES): O=C(O)CCC/C=C\C[C@@H]1[C@@H](OC[C@H](O)CCc2cccc(C(F)(F)F)c2)[C@H](O)C[C@@H]1O

- Ki [1]: 98 nM
- EC50 [2]: 31.7 nM
- Activity [3]: 85%
Structure (SMILES): O=C(O)CCC/C=C\C[C@@H]1[C@@H](CC[C@@H](O)CCc2ccccc2)[C@H](O)C[C@@H]1O [LATANOPROST ACID]
- Activity (Oryctolagus cuniculus [6]): 45%
- Activity (Oryctolagus cuniculus [7]): 40%
- Activity (Oryctolagus cuniculus [8]): 20%

- Ki [1]: 87 nM
- EC50 [2]: 68.6 nM
- Activity [3]: 67%
Structure (SMILES): O=C(O)CCC/C=C\C[C@@H]1[C@@H](OC[C@H](O)COc2ccccc2)[C@H](O)C[C@@H]1O

- Ki [1]: 120 nM
- EC50 [2]: 294 nM
- Activity [3]: 67%
Structure (SMILES): O=C(O)CCC/C=C\C[C@@H]1[C@@H](OC[C@@H](O)COc2ccccc2)[C@H](O)C[C@@H]1O

- Ki [1]: 72 nM
- EC50 [2]: 1.9 nM
- Activity [3]: 78%
Structure (SMILES): O=C(O)CCC/C=C\C[C@@H]1[C@@H](OC[C@@H](O)CCc2cccc(C(F)(F)F)c2)[C@H](O)C[C@@H]1O

- Activity (Macaca fascicularis [33]): Not Active
Structure (SMILES): CC(C)OC(=O)CCC/C=C\C[C@@H]1[C@@H](OC[C@@H](O)CCc2cccc(C(F)(F)F)c2)[C@H](O)C[C@@H]1O
- Activity (Oryctolagus cuniculus [9]): 5%
- Activity (Oryctolagus cuniculus [10]): 13%
- Activity (Oryctolagus cuniculus [11]): 38%
- Activity (Oryctolagus cuniculus [12]): 3%
- Activity (Oryctolagus cuniculus [13]): 8%
- Activity (Oryctolagus cuniculus [14]): 25%
- Activity (Oryctolagus cuniculus [15]): 3%
- Activity (Oryctolagus cuniculus [4]): 13%
- Activity (Oryctolagus cuniculus [5]): 30%
- Activity (Oryctolagus cuniculus [16]): 5%
- Activity (Oryctolagus cuniculus [17]): 25%
- Activity (Oryctolagus cuniculus [18]): 8%
- Activity (Oryctolagus cuniculus [19]): 0%
- Activity (Oryctolagus cuniculus [20]): 23%
- Activity (Oryctolagus cuniculus [21]): 35%
- Activity (Oryctolagus cuniculus [22]): 15%
- Activity (Oryctolagus cuniculus [23]): 73%
- Activity (Oryctolagus cuniculus [24]): 45%
- Activity (Oryctolagus cuniculus [25]): 0%
- Activity (Felis catus [26]): 3.12
- Activity (Felis catus [27]): 6.57
- Activity (Felis catus [28]): 10.2
- Activity (Felis catus [29]): Non-toxic
- Activity (Felis catus [30]): Non-toxic
- Activity (Oryctolagus cuniculus [31]): 23%
- Activity (Oryctolagus cuniculus [32]): 13%
- Activity (Macaca fascicularis [34]): Not Active
- Activity (Macaca fascicularis [35]): inactive
- Activity (Macaca fascicularis [36]): 30%
- Activity (Macaca fascicularis [37]): 22%
- Activity (Macaca fascicularis [38]): 21%
